Experimental data reported in ChEMBL document CHEMBL3632560, “1,4-Oxazine β-Secretase 1 (BACE1) Inhibitors: From Hit Generation to Orally Bioavailable Brain Penetrant Leads” (J Med Chem, 2015).

What was measured:
[1] = Dissociation constant, pKa of the compound by potentiometric titration assay; type: physicochemical
[2] = Drug metabolism in human liver microsomes at 1 uM after 15 min by HPLC-MS/MS analysis; type: ADME; conditions: read-out: Drug metabolism
[3] = Drug metabolism in mouse liver microsomes at 1 uM after 15 min by HPLC-MS/MS analysis; type: ADME; conditions: read-out: Drug metabolism
[4] = test system: MDR1 (human); experiment: Apparent permeability across apical to basolateral side in pig LLC cells transfected with human MDR1 at 5 uM by HPLC-MS/MS analysis; type: ADME, cell-based, Sus scrofa; conditions: LLC-PK1
[5] = Drug uptake in pathogen free CD1 Swiss mouse brain at 10 mg/kg, po after 4 hrs; type: ADME, organism-based; conditions: read-out: Drug uptake
In short: (§1)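 Fasted male CD1 Swiss SPF mice dosed 10 mg/kg p.o. (n=6) in 20% HPβCD at pH 3.9 or 20% SBEβCD at pH 3.5. Plasma and brain taken at 2, 4 and 7 h. One hemisphere used for drug bioanalysis; the other was homogenized for Aβ42 and Aβ total by sandwich immunoassay. Kp calculated from AUC0-last.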

[6] = Drug metabolism in dog liver microsomes at 1 uM after 15 min by HPLC-MS/MS analysis; type: ADME, Canis lupus familiaris; conditions: read-out: Drug metabolism
In short: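 Final solvent 0.01% DMSO and 0.5% acetonitrile. Reaction started with NADPH and quenched with acetonitrile at 15 min. Percent metabolized is parent loss measured by HPLC-MS/MS.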

[7] = Distribution coefficient, logD of the compound by chromatography; type: physicochemical; conditions: octanol/water
[8] = Ratio of drug level in brain to plasma of pathogen free CD1 Swiss mouse at 10 mg/kg, po; type: ADME, organism-based; in short: as §1
[9] = Tmax in Beagle dog at 2.5 mg/kg, po; type: ADME, organism-based, Canis lupus familiaris; conditions: in vivo
In short: (§2)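 Fasted Beagle dogs, 2 male and 2 female per dose group, given doses from 0.08 to 10 mg/kg in 20% HPβCD at pH 3.5. Plasma drug levels followed over time to give Cmax, Tmax and T½. CSF Aβ42 measured by MesoScale electrochemiluminescence for up to 50 h after dosing.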

[10] = Cmax in Beagle dog at 2.5 mg/kg, po; type: ADME, organism-based, Canis lupus familiaris; design: dose 2.5 mg/kg, route oral; conditions: in vivo; in short: as §2
[11] = Elimination half-life in Beagle dog at 2.5 mg/kg, po; type: ADME, organism-based, Canis lupus familiaris; conditions: in vivo, read-out: beta t1/2 (converted); in short: as §2

Row | SMILES | pKa [1] | metabolised at 0.25 h, 1 µM [2] [%] | metabolised at 0.25 h, 1 µM [3] [%] | other results
1 | C[C@@]1(c2cccc(NC(=O)c3ccc(Cl)cn3)c2)COCC(N)=N1 | 9.6 | 0 | 6 | 
2 | COc1cnc(C(=O)Nc2ccc(F)c([C@]3(C)COCC(N)=N3)c2)cn1 | 9 | 1 | 6 | Papp A→B at 5 µM [4]: 3.7 ×10⁻⁶ cm/s
3 | COc1cnc(C(=O)Nc2ccc(F)c([C@@]3(C)N=C(N)CO[C@H]3F)c2)cn1 | 7.6 |  |  | 
4 | COc1cnc(C(=O)Nc2ccc(F)c([C@@]3(C)N=C(N)CO[C@@H]3F)c2)cn1 | 7.8 | 31 | 3 | concentration at 4 h [5]: 195 ng/g; metabolised at 0.25 h, 1 µM [6]: 70%; chromatographic logD [7]: 2.04; Kp [8]: 0.65
5 | COc1cnc(C(=O)Nc2ccc(F)c([C@@]3(C)N=C(N)CO[C@@]3(F)C(F)(F)F)c2)cn1 | 6.8 |  |  | chromatographic logD [7]: 3.43
6 | COc1cnc(C(=O)Nc2ccc(F)c([C@@]3(C)N=C(N)CO[C@]3(F)C(F)(F)F)c2)cn1 | 6.9 |  |  | 
7 | COc1cnc(C(=O)Nc2ccc(F)c([C@@]3(C4CC4)N=C(N)CO[C@@H]3F)c2)cn1 | 7.8 |  |  | 
8 | C[C@]1(c2cc(NC(=O)c3ccc(Cl)cn3)ccc2F)N=C(N)CO[C@@H]1F | 7.9 | 0 | 17 | metabolised at 0.25 h, 1 µM [6]: 7%; Papp A→B at 5 µM [4]: 8.5 ×10⁻⁶ cm/s
9 | Cc1cc(Cl)cnc1C(=O)Nc1ccc(F)c([C@@]2(C)N=C(N)CO[C@@H]2F)c1 | 7.4 | 16 | 98 | metabolised at 0.25 h, 1 µM [6]: 21%; Papp A→B at 5 µM [4]: 9.3 ×10⁻⁶ cm/s
10 | C[C@]1(c2cc(NC(=O)c3ccc(C#N)cn3)ccc2F)N=C(N)CO[C@@H]1F | 7.9 | 0 | 2 | concentration at 4 h [5]: 98 ng/g; metabolised at 0.25 h, 1 µM [6]: 0%; Tmax [9]: 2.5 h; Cmax [10]: 571 ng/mL; Kp [8]: 0.33; half-life [11]: 25 h
11 | CC1(c2ccccc2)COCC(N)=N1 (stereo not drawn) | 9.8 |  |  | 
12 | C[C@]1(c2cc(N)ccc2F)N=C(N)CO[C@@H]1F | 8.1 |  |  | 
13 | C[C@]1(c2cc(N)ccc2F)N=C(N)CO[C@H]1C(F)(F)F | 8 |  |  | 
14 | COc1cnc(C(=O)Nc2ccnc([C@@]3(C)N=C(N)CO[C@@H]3F)c2)cn1 (racemic) | 2.6 |  |  | 
15 | COc1cnc(C(=O)Nc2cc([C@@]3(C)N=C(N)CO[C@@H]3F)ccn2)cn1 (racemic) | 2.8 |  |  | 
